# Data from ChEMBL document CHEMBL4342410, “Design and Discovery of N-(3-(2-(2-Hydroxyethoxy)-6-morpholinopyridin-4-yl)-4-methylphenyl)-2-(trifluoromethyl)isonicotinamide, a Selective, Efficacious, and Well-Tolerated RAF Inhibitor Targeting RAS Mutant Cancers: The Path to the Clinic” (J Med Chem, 2020).
# Active and inactive are the calls of the source. The rule behind the calls is not given here.
# How the values were obtained:
# [1] = Apparent permeability across basolateral to apical side in human Caco2 cells at pH 7.4 by LC/MS/MS analysis; format: ADME, cell-based; details: Caco-2, pH 7.4
# Cytochrome P450 3A4 = Cytochrome P450 3A4 (Homo sapiens, UniProt P08684); test: Time dependent inhibition of CYP3A4 in human liver microsomes assessed as inactivation rate constant at 10 uM using midazolam as substrate incubated prior to substrate addition and measured after 6 mins in presence of NADPH; format: ADME; details: 0.1 h
# How it was run: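 Human liver microsomes (0.5 mg/mL) preincubated with test compound at 10 µM and 1 mM NADPH in phosphate buffer at 37 °C for 0, 5, 15 and 30 min. Mixture then diluted 20-fold and incubated with midazolam (20 µM) at 37 °C for 6 min to measure residual CYP3A4 activity. kobs taken as the initial rate of decline of activity versus preincubation time.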
# [2] = Intrinsic clearance in human liver microsomes; format: ADME, Microsome; details: read-out: CLH
# [3] = target: T1, RAF proto-oncogene serine/threonine-protein kinase (Homo sapiens, UniProt P04049); test: Inhibition of CRAF in human Calu6 cells assessed as reduction MEK phosphorylation measured after 1 hr by sandwich ELISA; format: cell-based
# [4] = Apparent permeability across apical to basolateral side in human Caco2 cells at pH 7.4 by LC/MS/MS analysis; format: ADME, cell-based; details: Caco-2, pH 7.4
# [5] = target: RAF proto-oncogene serine/threonine-protein kinase (Homo sapiens, UniProt P04049, Y340E/Y341E); test: Inhibition of CRAF Y340E/Y341E mutant (unknown origin) using human MEK1 K97R mutant as substrate pretreated for 30 mins followed by substrate addition measured after 40 mins by alphascreen assay
# Calu-6 = test: Antiproliferative activity against human Calu6 cells harboring KRAS Q61K mutant assessed as reduction in cell viability after 72 hrs by CellTiter-Glo assay; format: functional, cell-based; details: Calu-6, 72 h
# [6] = Solubility of compound in pH 6.8 Cl-free PBS buffer by shake-flask assay; format: physicochemical
# How it was run: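 Shake-flask solubility measured in chloride-free PBS at pH 6.8.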
# [7] = Drug level in dog hepatocytes treated with RAF709 at 10 uM measured after 3 hrs by LC-MS/MS analysis; format: ADME, cell-based, Canis lupus familiaris, Hepatocyte
# [8] = Drug level in rat hepatocytes treated with RAF709 at 10 uM measured after 3 hrs by LC-MS/MS analysis; format: ADME, cell-based, Hepatocyte
# [9] = Drug level in human hepatocytes treated with RAF709 at 10 uM measured after 3 hrs by LC-MS/MS analysis; format: ADME, cell-based, Hepatocyte
# [10] = Drug metabolism in human hepatocytes assessed as amide hydrolysis at 10 uM measured after 3 hrs by LC-MS/MS analysis; format: ADME, cell-based, Hepatocyte
# [11] = Stability in human hepatocytes assessed as parent compound remaining at 10 uM measured after 3 hrs by LC-MS/MS analysis; format: ADME, cell-based, Hepatocyte; details: read-out: Stability
# [12] = Stability in rat hepatocytes assessed as parent compound remaining at 10 uM measured after 3 hrs by LC-MS/MS analysis; format: ADME, cell-based, Hepatocyte
# [13] = Drug metabolism in rat hepatocytes assessed as amide hydrolysis at 10 uM measured after 3 hrs by LC-MS/MS analysis; format: ADME, cell-based, Hepatocyte
# [14] = Stability in dog hepatocytes assessed as parent compound remaining at 10 uM measured after 3 hrs by LC-MS/MS analysis; format: ADME, cell-based, Canis lupus familiaris, Hepatocyte; details: read-out: Stability
# [15] = target: T1, RAF proto-oncogene serine/threonine-protein kinase; test: Activation of CRAF in human Calu6 cells assessed as induction of MEK phosphorylation at 3 uM measured after 1 hr by sandwich ELISA; format: cell-based
# [16] = target: T1, RAF proto-oncogene serine/threonine-protein kinase; test: Inhibition of CRAF in human Calu6 cells assessed as reduction MEK phosphorylation up to 24 uM measured after 1 hr by sandwich ELISA; format: cell-based
# [17] = Stimulation of BRAF-CRAF dimerization in human HCT116 cells measured after 2 hrs by NanoBit luciferase complementation assay; format: cell-based
# T1 sequence (P04049 whole entry): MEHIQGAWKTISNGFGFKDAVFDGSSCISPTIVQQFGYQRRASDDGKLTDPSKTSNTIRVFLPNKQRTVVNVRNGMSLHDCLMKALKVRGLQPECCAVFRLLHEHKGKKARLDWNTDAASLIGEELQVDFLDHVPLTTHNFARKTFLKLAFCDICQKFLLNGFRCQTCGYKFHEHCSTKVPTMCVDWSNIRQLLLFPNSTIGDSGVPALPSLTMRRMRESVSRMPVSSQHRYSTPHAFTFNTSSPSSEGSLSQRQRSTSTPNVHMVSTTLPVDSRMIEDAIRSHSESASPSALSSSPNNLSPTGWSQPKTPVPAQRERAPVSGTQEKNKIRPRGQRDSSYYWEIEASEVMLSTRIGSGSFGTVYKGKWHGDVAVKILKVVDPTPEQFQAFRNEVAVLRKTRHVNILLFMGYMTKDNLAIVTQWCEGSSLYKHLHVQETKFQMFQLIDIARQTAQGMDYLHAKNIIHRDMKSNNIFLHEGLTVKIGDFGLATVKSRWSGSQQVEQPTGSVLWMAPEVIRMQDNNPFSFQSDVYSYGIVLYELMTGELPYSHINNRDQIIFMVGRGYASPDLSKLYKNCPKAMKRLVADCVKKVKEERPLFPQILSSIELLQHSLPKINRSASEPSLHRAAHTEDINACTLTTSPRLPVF
# Sequence of RAF proto-oncogene serine/threonine-protein kinase (Homo sapiens, UniProt P04049, Y340E/Y341E) (P04049 whole entry Y340E/Y341E): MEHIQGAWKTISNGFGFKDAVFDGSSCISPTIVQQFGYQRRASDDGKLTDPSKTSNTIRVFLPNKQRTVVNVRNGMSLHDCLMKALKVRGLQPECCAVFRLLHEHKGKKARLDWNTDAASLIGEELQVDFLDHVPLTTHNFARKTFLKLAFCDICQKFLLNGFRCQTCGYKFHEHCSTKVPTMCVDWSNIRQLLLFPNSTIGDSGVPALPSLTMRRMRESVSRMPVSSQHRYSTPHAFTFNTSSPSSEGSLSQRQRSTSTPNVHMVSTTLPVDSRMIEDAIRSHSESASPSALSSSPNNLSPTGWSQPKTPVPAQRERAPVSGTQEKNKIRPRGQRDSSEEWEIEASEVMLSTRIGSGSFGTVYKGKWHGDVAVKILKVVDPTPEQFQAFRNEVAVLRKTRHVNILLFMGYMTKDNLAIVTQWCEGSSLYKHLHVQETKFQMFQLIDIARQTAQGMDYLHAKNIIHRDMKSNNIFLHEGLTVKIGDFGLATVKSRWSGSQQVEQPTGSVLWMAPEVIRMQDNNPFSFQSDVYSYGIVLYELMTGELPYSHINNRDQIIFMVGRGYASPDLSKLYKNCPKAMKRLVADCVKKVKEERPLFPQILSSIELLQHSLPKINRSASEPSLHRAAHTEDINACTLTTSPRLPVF
# Sequence of Cytochrome P450 3A4 (P08684 whole entry): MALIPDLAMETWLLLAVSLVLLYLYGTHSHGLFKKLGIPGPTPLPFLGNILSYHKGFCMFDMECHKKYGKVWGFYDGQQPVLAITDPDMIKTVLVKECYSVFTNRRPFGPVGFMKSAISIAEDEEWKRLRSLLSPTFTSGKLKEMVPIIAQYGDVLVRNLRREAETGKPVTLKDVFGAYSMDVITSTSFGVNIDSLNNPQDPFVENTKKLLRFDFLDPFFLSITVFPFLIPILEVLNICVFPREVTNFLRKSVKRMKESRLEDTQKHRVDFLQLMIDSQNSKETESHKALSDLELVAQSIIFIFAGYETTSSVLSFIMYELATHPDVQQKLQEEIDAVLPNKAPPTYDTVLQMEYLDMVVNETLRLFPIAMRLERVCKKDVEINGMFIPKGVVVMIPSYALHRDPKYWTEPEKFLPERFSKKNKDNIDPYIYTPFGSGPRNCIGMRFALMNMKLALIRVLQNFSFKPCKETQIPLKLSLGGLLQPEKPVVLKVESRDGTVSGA
Structure (SMILES),Papp B→A [1] [nm/s],microsomal CLint [2] [µL/min/mg],EC50 [3] [µM],Papp A→B [4] [nm/s],EC50 (Calu-6) [µM],solubility thermodynamic [6] [µM],Drug uptake [7],Drug uptake [8],Drug uptake [9],further results
Cc1ncc(NC(=O)c2ccnc(C(C)(F)F)c2)cc1-c1cc(NCCO)nc(N2CCOCC2)c1,340,10.4,0.027,30,6.22,730,–,–,–,K (Cytochrome P450 3A4): 0.035 min⁻¹; IC50 [5]: 0.0007 µM
Cc1ncc(NC(=O)c2cccc(C(F)(F)F)c2)cc1-c1cnc(OC2CCOCC2)c(N(CCO)CCO)c1,–,–,–,–,–,–,Active,Active,Active,–
Cc1ncc(NC(=O)c2cccc(C(F)(F)F)c2)cc1-c1cnc(OC(CCO)CCO)c(N2CCOCC2)c1,–,–,–,–,–,–,Active,Active,Active,–
Cc1ccc(NC(=O)c2ccnc(C(C)(C)C#N)c2)cc1-c1cc(N2CCOCC2)c(=O)n(C)n1,490,15.5,0.052,63,1.35,33.9,–,–,–,–
Cc1ccc(NC(=O)c2cccc(C(F)(F)F)c2)cc1-c1cc(N2CCOCC2)nc(NCCO)n1,300,48,0.061,80,0.16,2.1,–,–,–,IC50 [5]: 0.0002 µM
Cc1ncc(NC(=O)c2cccc(C(F)(F)F)c2)cc1-c1cnc(O[C@H]2CCOC[C@H]2F)c(N2CCOCC2)c1,200,65.5,–,160,0.34,25,–,–,–,–
[2H]C1(Oc2ncc(-c3cc(NC(=O)c4cccc(C(F)(F)F)c4)cnc3C)cc2N2CCOCC2)CCOCC1,–,88,–,–,0.4,104,–,–,–,–
CC(C)(C)c1nc(-c2cccc(NS(=O)(=O)c3c(F)cccc3F)c2F)c(-c2ccnc(N)n2)s1 [DABRAFENIB],–,–,–,–,–,–,–,–,–,Activity [15]: Active; inhibition [16]: inactive; EC50 [17]: Not Active

# Now from value to compound, other results behind:
Papp B→A [1] [nm/s],microsomal CLint [2] [µL/min/mg],EC50 [3] [µM],Papp A→B [4] [nm/s],EC50 (Calu-6) [µM],solubility thermodynamic [6] [µM],Drug uptake [7],Drug uptake [8],Drug uptake [9],Structure (SMILES),further results
530,20.5,0.008,50,0.51,36.3,–,–,–,Cc1ccc(NC(=O)c2ccnc(C(F)(F)F)c2)cc1-c1cc(NCCO)nc(N2CCOCC2)c1,K (Cytochrome P450 3A4): 0.035 min⁻¹; IC50 [5]: 0.0006 µM
410,43.3,–,–,5.28,13,–,–,–,Cc1ccc(NC(=O)c2cccc(C(F)(F)F)c2)cc1-c1cc(N2CCOCC2)ncn1,–
–,–,–,–,–,–,Active,Active,Active,Cc1ncc(N)cc1-c1cnc(OC2CCOCC2)c(N2CCOCC2)c1,–
–,94,–,–,–,–,–,–,–,Cc1ncc(NC(=O)c2cccc(C(F)(F)F)c2)cc1-c1cnc(OC2CCOCC2)c(N2CCOCC2)c1,"Drug metabolism [10]: < 1%; remaining at 3 h, 10 µM [11]: 44%; Stability [12]: 36%; Drug metabolism [13]: 20%; remaining at 3 h, 10 µM [14]: 74%"
–,–,–,–,–,–,Active,Active,Active,Cc1ncc(NC(N)=O)cc1-c1cnc(OC2CCOCC2)c(N2CCOCC2)c1,–
430,9.4,–,3,3.91,55,Active,Active,Active,Cc1ncc(NC(=O)c2cccc(C(F)(F)F)c2)cc1-c1c[nH]c(=O)c(N2CCOCC2)c1,–
–,302,0.021,–,1.76,43,–,–,–,CO[C@H]1COCC[C@@H]1Oc1ncc(-c2cc(NC(=O)c3cccc(C(F)(F)F)c3)cnc2C)cc1N1CCOCC1,IC50 [5]: 0.0017 µM
510,7.7,0.008,44,0.88,59.6,–,–,–,Cc1ncc(NC(=O)c2cccc(C(F)(F)F)c2)cc1-c1cc(N2CCOCC2)c(OC2CCOCC2)nn1,–
